# High-throughput results (PubChem BioAssay)
# Hits are enriched below; roughly 4.6% of the tested compounds scored in any of these assays.
# OX1R antag-1 – OX1R (human) antagonism. O43613. OX1R-expressing cells, FRET antagonist read-out. inhibition, % at 6.6 µM. 330,000 tested, 1.8% active; in the data active = inhibition mostly above about 38%, no sharp cut-off; inactive = mostly below about 40%;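 note: 0% = agonist challenge alone and 100% = reference antagonist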
# Target sequence (O43613 whole entry, looked up): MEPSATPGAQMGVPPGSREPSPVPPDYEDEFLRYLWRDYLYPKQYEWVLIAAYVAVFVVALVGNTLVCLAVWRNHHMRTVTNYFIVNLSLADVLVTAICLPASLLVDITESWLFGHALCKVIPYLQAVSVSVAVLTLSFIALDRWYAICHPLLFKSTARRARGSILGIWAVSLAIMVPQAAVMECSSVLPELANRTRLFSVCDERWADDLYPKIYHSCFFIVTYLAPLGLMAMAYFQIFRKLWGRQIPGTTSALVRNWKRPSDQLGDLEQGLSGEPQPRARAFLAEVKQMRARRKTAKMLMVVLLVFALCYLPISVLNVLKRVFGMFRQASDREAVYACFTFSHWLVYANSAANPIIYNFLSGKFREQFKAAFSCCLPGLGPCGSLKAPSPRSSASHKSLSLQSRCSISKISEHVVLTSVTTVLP
# TAAR1 antag – human TAAR1 antagonism; CHO RD-HGA16 TAAR1, Fluo-8 calcium fluorescence, antagonist; inhibition, % at 3 µM; 360,000 tested, 1.5% active;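 active = inhibition above a per-plate cutoff, the mean inhibition of test compounds on that plate plus 3 SD, cut at about 49% in these data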;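 note: 0% = DMSO plus EC80 beta-PEA response and 100% = DMSO alone without agonist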
#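 Test system – hTAAR1-expressing CHO RD-HGA16 cells, Gα16-coupled · Reagent – β-PEA at EC80 concentration, post-compound challenge · Compound dosing – 3 µM, single point · Timing – 140 s kinetic read after compound, 140 s after agonist · Detection – Fluo-8 intracellular calcium dye fluorescence, real-time kinetic reads · Control set – DMSO and EC80 PEA controls · Repeats – n of 1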
# OX1R antag-2 – human HCRTR1 antagonism; 330,000 tested, 0.43% active; O43613; inhibition, % at 5 µM; CHO/OX1R cells, Fluo-8 calcium fluorescence, orexin A;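 active = inhibition above its plate's threshold, mean inhibition of all tested compounds on the plate plus 3 SD, cut at about 37% in these data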;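 note: 0% = orexin A challenge wells and 100% = SB-334867-A antagonist wells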
# GPR7 antagonist – blocks human GPR7 receptor signaling; P48145; GPR7-expressing cells, fluorescence antagonist assay; inhibition, % at 4.4 µM; 290,000 tested, 1.1% active; in the data active = inhibition above about 16%, passing the limit was not always enough;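 note: cells stimulated with the agonist NPW; 0% = agonist with vehicle and 100% = vehicle without agonist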
# TAAR1 agonist – agonists of human TAAR1; CHO RD-HGA16 TAAR1, Fluo-8 calcium fluorescence; vehicle wells 0%, saturating PEA agonist 100%; activation, % at 3 µM; 360,000 tested, 0.99% active; AID 624467;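 active = activation above the mean activation of all test compounds in the run plus 3 SD, cut at about 38% in these data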
#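 System: CHO-derived RD-HGA16 cells with stable Gα16 and human TAAR1 / Times: 17-24 h plating, Fluo-8 75 min 37 °C, 30 min RT / Technique: calcium-sensitive Fluo-8 signal, excitation 470-495, emission 515-575 nm / Measure: % activation relative to PEA EC100 response / Benchmarks: DMSO and PEA EC100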
# CHO parental Ca – counter-screen: ATP calcium response change in parental CHO cells | parental CHO-K1, ATP-induced calcium, Fluo-8 fluorescence | inhibition, % at 5.6 µM | 330,000 tested, 0.63% active;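 active = inhibition above that plate's mean sample inhibition plus 3 SD, cut at about 26% in these data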;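 note: 0% = ATP-challenged DMSO wells and 100% = DMSO wells without ATP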
#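 test system = CHO parental line | reagent = ATP stimulus | measured by = intracellular calcium via Fluo-8 no-wash fluorescent dye | control set = ATP and no-ATP DMSO wells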
# * = called active by the depositor; nt = no result shown.
SMILES,OX1R antag-1,TAAR1 antag,OX1R antag-2,GPR7 antagonist,TAAR1 agonist,CHO parental Ca
COC(=O)[C@@]12C[C@@H](CC(=O)NCc3ccc(C)o3)C(=O)N(Cc3ccco3)C1=CCC(C)(C)C2,nt,-23.1,nt,nt,4.3,nt
CC(=O)Nc1ccc(N=Cc2c(O)c(C(=O)Nc3ccccc3)cc3ccccc23)cc1,12.4,21.7,9.6,-1.7,31.4,31.2*
COC(=O)[C@@]12C[C@@H](CC(=O)N3CCCCC3)C(=O)N(CCc3ccc(OC)c(OC)c3)C1=CCC(C)(C)C2,nt,-9.3,nt,nt,2.3,nt
CSc1nsc(SC)c1C(=O)N1CCN(S(=O)(=O)c2ccc(C)cc2)C1C (stereo unspecified),29.8,46.8,-39.4,-0.6,8.6,-32.5
O=C(N/N=C/c1ccncc1)c1ccc(COc2cccc3cccnc23)cc1,24.0,40.0,-12.7,0.8,7.4,-12.7
COc1ccc(/C=N/NC(=O)c2ccccc2OC)cc1COc1ccccc1[N+](=O)[O-],24.5,50.8*,-12.2,0.6,1.3,-4.2
CCN(CCNC(=O)C1CCN(Cc2nc(-c3ccc(Cl)cc3)oc2C)CC1)c1ccccc1,1.3,5.9,0.5,53.2*,13.0,1.5
CN(Cc1nc2ccccc2c(=O)[nH]1)C(=O)c1cc(-c2ccc(Br)cc2)nc2ccccc12,nt,50.1*,nt,nt,3.4,nt
O=C(COc1ccccc1)Nc1ccc(S(=O)(=O)N2CCCC2)cc1,7.4,-11.6,-0.6,16.8*,2.7,-2.2
Cc1ccccc1CC1(CO)CCCN(C(=O)c2ccc(F)cc2)C1 (stereo unspecified),18.4,-7.4,-23.8,-0.1,12.0,-8.2
Oc1ccc(CNCC2COc3ccccc3O2)cc1 (stereo unspecified),19.4,-1.4,-14.3,1.7,37.7*,-6.9
Clc1nnc(N/N=C/c2ccccc2)c2ccccc12,14.1,6.7,-10.8,-11.1,10.7,-30.4
CCSc1nnc([C@H](Cc2ccccc2)NC(=O)OC(C)(C)C)o1,14.3,5.7,-31.2,-9.6,5.0,-19.2
COc1ccc(NC(=O)c2cc(Br)ccc2Cl)c([N+](=O)[O-])c1,34.8,9.7,14.4,-7.0,0.5,31.5*
C/C(=N\NC(=O)Cn1nc(C)c([N+](=O)[O-])c1C)c1ccc(Cl)s1,11.7,-16.4,-23.0,-14.9,0.9,-16.3
Cc1cc(C)n(C(=O)c2cccc([N+](=O)[O-])c2)n1,23.7,1.0,-1.8,-14.9,-0.3,-3.9
O=C1NC[C@@H](CCCCN2C[C@H](Cc3ccc(O)cc3)N(CCc3ccccc3)C(=O)C2=O)N(CCc2ccccc2)C1=O,nt,4.4,nt,nt,1.4,nt
CSC[C@H]1CN(Cc2ccccc2)C(=O)[C@@H]1CC(=O)Nc1ccc(Br)cc1,nt,-9.8,nt,nt,0.3,nt
COc1ccc(NC(=O)c2cc(-c3ccco3)on2)cc1,15.1,-25.6,4.8,6.7,2.1,63.5*
CCN(CC)C(=O)c1cccc(-c2csc(C(C)(NC(C)=O)c3ccc(OC)cc3)n2)c1 (stereo unspecified),nt,-8.6,nt,nt,-0.1,nt
O=C(COC(=O)c1ccc[n+]([O-])c1)Nc1ccc([N+](=O)[O-])cc1C(F)(F)F,33.0*,13.1,-11.7,nt,8.2,-3.6
Cc1cccc(N2CCN(C(=O)Cn3sc4nc(C)cc(C)c4c3=O)CC2C)c1 (stereo unspecified),4.9,nt,39.8,4.5,nt,36.0*
O=C(/C=C/c1ccccc1)NC(=S)NNC(=O)c1ccco1,23.2,23.6,4.1,-9.7,43.0*,9.5
O=C(O)Cn1cc(/C=c2/sc3nc4ccccc4n3c2=O)c2ccccc21,59.1*,8.2,19.1,15.9,5.4,-12.2
O=C(Nc1ccc2nc3n(c(=O)c2c1)CCCC3)c1cc([N+](=O)[O-])ccc1F,52.4*,nt,-4.4,12.8,nt,8.3
SMILES,OX1R antag-1,TAAR1 antag,OX1R antag-2,GPR7 antagonist,TAAR1 agonist,CHO parental Ca
CN1CCN(CC(=O)Nc2nc(-c3ccccc3)cs2)CC1,9.1,-13.7,-9.8,-0.1,-1.1,5.0
COc1ccccc1CCNC(=O)C(=O)NCC1OCCN1S(=O)(=O)c1cc(F)ccc1F (stereo unspecified),0.1,-1.6,-10.0,-3.6,37.6*,-13.8
C/C(=N/NC(=O)c1cc2ccccc2cc1O)C1C(=O)c2ccccc2C1=O,65.2*,-1.9,12.3,1.6,8.7,-8.4
CCCC[n+]1ccn(C2=C([O-])c3ccccc3C(=O)/C2=N\S(=O)(=O)c2ccc(Br)cc2)c1,20.4,-15.2,-21.3,-8.7,1.6,-15.4
Cc1sc2nc3n(c(=O)c2c1C)CCCCC3,8.2,-7.3,-10.2,-5.0,-4.1,-14.0
O=C(CSc1ccccc1)Nc1ccc(Cl)c(S(=O)(=O)N2CCOCC2)c1,39.8*,13.3,11.6,nt,7.2,-10.4
S=C(NCc1ccccc1)N1CCN(c2cccc(Cl)c2)CC1,27.3,12.5,20.1,31.8*,5.7,13.4
O=[N+]([O-])c1cc(NCCO)c(N2CCCCCC2)c2nonc12,46.0*,-6.2,-21.3,-6.2,0.5,-3.8
CC(=O)c1ccc(OCC(O)CN2CCN(S(=O)(=O)c3c(C)c(C)cc(C)c3C)CC2)cc1 (stereo unspecified),19.8,36.8,-6.9,-0.2,13.7,11.2
CCN(CC)C(c1ccc(F)cc1)c1nnnn1C1CCCCC1 (stereo unspecified),19.2,-2.6,-20.4,6.3,6.9,-23.9
Cc1ccccc1C(=O)Nc1ccc(-c2nc3ccc(C(=O)c4ccccc4)cc3[nH]2)cc1,51.3,102.7*,-5.8,-0.5,16.8,17.9
CN(C)c1ccc(NC(=O)/C=C/c2c(Cl)cccc2Cl)cc1,71.7*,-17.4,8.6,5.2,2.4,-3.6
COc1ccc(C(=O)NNC(=S)Nc2ccccc2)cc1,23.7,-25.6,5.8,-12.0,-0.4,8.7
CCC[C@@H](CN[C@@H](CNC)C(C)C)NCCCCc1ccccc1,35.3,-12.7,-23.9,8.2,13.9,-11.1
COc1ccc(C2CC(=O)C(c3ccc4ccccc4c3)=CN2Cc2ccccc2)cc1 (stereo unspecified),nt,-39.8,nt,nt,-0.4,nt
CCOc1ccc(NC(=O)CN2C(=O)S/C(=C/c3cccn3C)C2=O)cc1,44.2,15.6,-1.4,0.0,2.9,-10.8
C=CCn1c(C)cc(C(=O)CSc2nc3ccccc3o2)c1C,35.5,15.5,40.6*,-6.1,1.6,42.6*
O=[N+]([O-])c1cc(C=Nc2ccc3ccccc3c2)ccc1Br,64.5*,14.7,-0.1,-5.0,-1.0,-8.5
Clc1ccccc1-c1nc(N/N=C/c2cccnc2)c2ccccc2n1,22.1,30.4,-37.0,8.0,8.2,-39.3
